The record followed here is ChEMBL document CHEMBL1141003, “Carbon analogs of antifungal dioxane-triazole derivatives: synthesis and in vitro activities” (Bioorg Med Chem Lett, 2008).

Data set [1] has as its system Candida albicans. Kind of data set: Antimicrobial activity against Candida albicans ATCC 24433 by broth microdilution method. It is filed as functional. The gist of the method:
(§1)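 MICs were determined by NCCLS-guideline broth microdilution in RPMI1640 medium at 35 °C against Candida strains.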
(Broth dilution looks for growth in wells or tubes with falling amounts of substance.)

Data set [2] deals with Candida albicans. The experiment in a line: Antimicrobial activity against Candida albicans TIMM 3164 by broth microdilution method. The data set is classed as functional. The gist of the method: as §1
Another data set deals with Candida tropicalis. The experiment in a line: Antimicrobial activity against Candida tropicalis ATCC 750 by broth microdilution method. The data set is classed as functional. A digest of the protocol: as §1
A further data set relates to Cryptococcus neoformans. The experiment in a line: Antimicrobial activity against Cryptococcus neoformans TIMM 1855 by broth microdilution method. It is filed as functional. A digest of the protocol: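 NCCLS broth microdilution MIC determination at 35 °C for Cryptococcus neoformans.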
Data set [3] deals with Candida albicans. Kind of data set: Antimicrobial activity against Candida albicans ATCC 64550 by broth microdilution method. It is filed as functional. A digest of the protocol:
as §1

The test system of data set [4] is Candida albicans. Kind of data set: Antimicrobial activity against Candida albicans SANK 51486 by broth microdilution method. It is filed as functional. The gist of the method:
as §1

Data set [5] has as its system Aspergillus fumigatus. The experiment in a line: Antimicrobial activity against Aspergillus fumigatus ATCC 26430 by broth microdilution method.
For another data set, the system named is Pichia kudriavzevii. Kind of data set: Antimicrobial activity against Candida krusei ATCC 6258 by broth microdilution method. It is filed as functional. A digest of the protocol:
as §1

The next data set relates to Aspergillus flavus. Kind of data set: Antimicrobial activity against Aspergillus flavus SANK 18497 by broth microdilution method.
For a further data set, the system named is Nakaseomyces glabratus. Kind of data set: Antimicrobial activity against Candida glabrata ATCC 90030 by broth microdilution method. It is filed as functional. The gist of the method:
as §1

The subject of the next data set is Candida parapsilosis. The experiment in a line: Antimicrobial activity against Candida parapsilosis ATCC 90018 by broth microdilution method. It is filed as functional. The note with it: Lodderomyces parapsilosis. The gist of the method:
as §1

In data set [6] the test system is Aspergillus fumigatus. The experiment in a line: Antimicrobial activity against Aspergillus fumigatus SANK 10569 by broth microdilution method. It is filed as functional. A digest of the protocol: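 Broth microdilution following NCCLS guidelines. Aspergillus strains incubated at 30 °C in RPMI1640 medium. The MIC was read as the endpoint.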
The test system of data set [7] is Candida albicans. Kind of data set: Antimicrobial activity against Candida albicans 427 infected ddY mouse assessed as survival at 20 mg/kg, po administered after 1 hr, 4 hrs, 24 hrs of infection. It is filed as functional. The gist of the method:
(§2)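 ddY mice (n = 10) infected systemically by intravenous injection of C. albicans 427, 5.5 × 10⁶ CFU/mouse. Treatment 20 mg/kg/administration, given 1, 4 and 24 h after infection, orally or ip as per line. Survival recorded 21 days after administration.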

The test system of data set [8] is Candida albicans. Kind of data set: Antimicrobial activity against Candida albicans 427 infected ddY mouse assessed as survival at 20 mg/kg, ip administered after 1 hr, 4 hrs, 24 hrs of infection. The data set is classed as functional. The note with it: route intraperitoneal. The gist of the method:
as §2

A further data set has as its system Mus musculus. Kind of data set: Toxicity in ddY mouse at 500 mg/kg, po once daily for 4 days. The note with it: in vivo, 96 h.
Data set [9] concerns Candida albicans. Kind of data set: Antimicrobial activity against Candida albicans 427 infected ddY mouse assessed as survival rate at 20 mg/kg, po administered after 1 hr, 4 hrs, 24 hrs of infection. It is filed as functional. A digest of the protocol:
as §2

Values after ≈ are worked out from the molar mass of the structure shown. Some results are limits rather than exact numbers.

The MIC is the least concentration at which growth counts as inhibited.

As for `C[C@@H](S[C@H]1CO[C@H](/C=C/C=C/c2ccc(C(F)(F)F)cc2)OC1)[C@](O)(Cn1cncn1)c1ccc(F)cc1F.O=C(O)C(=O)O`, the minimal inhibitory concentration (MIC) in the data set with Candida albicans [1] came out at 0.125 µg/mL; with Candida albicans [2], 0.125 µg/mL; with Candida tropicalis it was 0.125 µg/mL; in the data set on Cryptococcus neoformans, 0.016 µg/mL; in the data set on Candida albicans [3] it was 1 µg/mL; against Candida albicans [4] it was 0.016 µg/mL. Besides, the MIC worked out at 0.25 µg/mL in the data set on Aspergillus fumigatus [5]; 0.25 µg/mL with Pichia kudriavzevii; 0.5 µg/mL against Aspergillus flavus; 1 µg/mL in the data set on Nakaseomyces glabratus; 0.063 µg/mL with Candida parapsilosis; 0.25 µg/mL against Aspergillus fumigatus [6].
As to `C[C@@H](S[C@H]1CO[C@H](/C=C/C=C/C=C/c2ccc(C(F)(F)F)cc2)OC1)[C@](O)(Cn1cncn1)c1ccc(F)cc1F.O=C(O)C(=O)O`, the MIC in the data set with Candida albicans [1] is 0.25 µg/mL; with Candida albicans [2], 1 µg/mL; in the data set with Candida tropicalis, 2 µg/mL; in the data set with Cryptococcus neoformans it was 0.5 µg/mL; in the data set with Candida albicans [3], greater than 4 µg/mL; in the data set with Candida albicans [4] it was 0.031 µg/mL. Further, the MIC is 2 µg/mL in the data set with Aspergillus fumigatus [5]; 1 µg/mL against Pichia kudriavzevii; 4 µg/mL in the data set on Aspergillus flavus; greater than 4 µg/mL against Nakaseomyces glabratus; 0.25 µg/mL in the data set with Candida parapsilosis; 2 µg/mL in the data set with Aspergillus fumigatus [6].
`C[C@@H](C[C@H]1CO[C@H](/C=C/c2ccc(C(F)(F)F)cc2)OC1)[C@](O)(Cn1cncn1)c1ccc(F)cc1F.O=C(O)C(=O)O`: the MIC against Candida albicans [1] was 0.031 µg/mL; with Candida albicans [2], 0.016 µg/mL; against Candida tropicalis, 0.125 µg/mL; with Cryptococcus neoformans, 0.016 µg/mL; with Candida albicans [3] it was 1 µg/mL; against Candida albicans [4], no more than 0.008 µg/mL. For the same molecule, the minimal inhibitory concentration (MIC) in the data set with Aspergillus fumigatus [5] amounted to 0.25 µg/mL; against Pichia kudriavzevii, 0.063 µg/mL; with Aspergillus flavus it was 0.5 µg/mL; in the data set with Nakaseomyces glabratus, 1 µg/mL; with Candida parapsilosis, 0.031 µg/mL; against Aspergillus fumigatus [6], 0.25 µg/mL.
For the molecule `C[C@@H](C[C@H]1CO[C@H](/C=C/C=C/C=C/c2ccc(C(F)(F)F)cc2)OC1)[C@](O)(Cn1cncn1)c1ccc(F)cc1F.O=C(O)C(=O)O`, the MIC was 0.125 µg/mL with Candida albicans [1]; 0.125 µg/mL with Candida albicans [2]; 0.25 µg/mL in the data set with Candida tropicalis; 0.125 µg/mL with Cryptococcus neoformans; 0.5 µg/mL with Candida albicans [3]; 0.031 µg/mL against Candida albicans [4]. Moreover, the MIC in the data set on Aspergillus fumigatus [5] was 0.5 µg/mL; against Pichia kudriavzevii it was 0.25 µg/mL; with Aspergillus flavus, 1 µg/mL; in the data set with Nakaseomyces glabratus, 2 µg/mL; against Candida parapsilosis, 0.125 µg/mL; with Aspergillus fumigatus [6] it was 0.5 µg/mL.
In the case of `C[C@@H](C[C@H]1CO[C@H](c2ccc(C(F)(F)F)cc2)OC1)[C@](O)(Cn1cncn1)c1ccc(F)cc1F.O=C(O)C(=O)O`, the minimal inhibitory concentration (MIC) in the data set with Candida albicans [1] was 0.016 µg/mL; against Candida albicans [2], 0.016 µg/mL; against Candida tropicalis, 0.125 µg/mL; with Cryptococcus neoformans, 0.031 µg/mL; against Candida albicans [3], 0.5 µg/mL; against Candida albicans [4], no more than 0.008 µg/mL. Moreover, the MIC in the data set with Aspergillus fumigatus [5] worked out at 0.25 µg/mL; against Pichia kudriavzevii, 0.125 µg/mL; against Aspergillus flavus it was 1 µg/mL; against Nakaseomyces glabratus, 1 µg/mL; in the data set with Candida parapsilosis it was 0.016 µg/mL; against Aspergillus fumigatus [6], 0.25 µg/mL.
As for `C[C@@H](S[C@H]1CO[C@H](c2ccc(C(F)(F)F)cc2)OC1)[C@](O)(Cn1cncn1)c1ccc(F)cc1F`, the minimal inhibitory concentration (MIC) with Candida albicans [1] is 0.016 µg/mL (≈ 0.031 µM); against Candida albicans [2], 0.063 µg/mL (≈ 0.122 µM); in the data set on Candida tropicalis, 0.5 µg/mL (≈ 0.97 µM); in the data set on Cryptococcus neoformans, 0.031 µg/mL (≈ 0.0601 µM); against Candida albicans [3], 1 µg/mL (≈ 1.94 µM); against Candida albicans [4], no more than 0.008 µg/mL. For the same molecule, the MIC in the data set on Aspergillus fumigatus [5] came to 1 µg/mL (≈ 1.94 µM); against Pichia kudriavzevii, 0.25 µg/mL (≈ 0.485 µM); against Aspergillus flavus it was 2 µg/mL (≈ 3.88 µM); against Nakaseomyces glabratus, 1 µg/mL (≈ 1.94 µM); in the data set on Candida parapsilosis, 0.031 µg/mL (≈ 0.0601 µM); against Aspergillus fumigatus [6], 1 µg/mL (≈ 1.94 µM).
Regarding `C[C@@H](C[C@H]1CO[C@H](/C=C/C=C/c2ccc(C(F)(F)F)cc2)OC1)[C@](O)(Cn1cncn1)c1ccc(F)cc1F.O=C(O)C(=O)O`, the minimum inhibitory concentration (MIC) with Candida albicans [1] is 0.016 µg/mL; in the data set with Candida albicans [2] it was 0.016 µg/mL; against Candida tropicalis, 0.125 µg/mL; in the data set with Cryptococcus neoformans it was 0.016 µg/mL; against Candida albicans [3] it was 0.5 µg/mL; with Candida albicans [4], no more than 0.008 µg/mL. Moreover, the MIC was found to be 0.125 µg/mL against Aspergillus fumigatus [5]; 0.063 µg/mL against Pichia kudriavzevii; 0.5 µg/mL in the data set on Aspergillus flavus; 1 µg/mL against Nakaseomyces glabratus; 0.031 µg/mL with Candida parapsilosis; 0.125 µg/mL in the data set on Aspergillus fumigatus [6]. In addition, the Survival with Candida albicans [7] and in the data set on Candida albicans [8] was 21 days throughout. For the same molecule, the Activity entry with Mus musculus is given as “Non-toxic”.
Regarding `C[C@@H](S[C@H]1CO[C@H](/C=C/c2ccc(C(F)(F)F)cc2)OC1)[C@](O)(Cn1cncn1)c1ccc(F)cc1F`, the minimal inhibitory concentration (MIC) against Candida albicans [1] came out at 0.063 µg/mL (≈ 0.116 µM); against Candida albicans [2] it was 0.125 µg/mL (≈ 0.231 µM); with Candida tropicalis it was 0.031 µg/mL (≈ 0.0572 µM); against Cryptococcus neoformans it was 0.016 µg/mL (≈ 0.0295 µM); in the data set on Candida albicans [3] it was 2 µg/mL (≈ 3.69 µM); in the data set on Candida albicans [4], 0.016 µg/mL (≈ 0.0295 µM). The MIC against Aspergillus fumigatus [5] was found to be 0.25 µg/mL (≈ 0.462 µM); in the data set on Pichia kudriavzevii, 0.25 µg/mL (≈ 0.462 µM); against Aspergillus flavus it was 1 µg/mL (≈ 1.85 µM); in the data set on Nakaseomyces glabratus it was 1 µg/mL (≈ 1.85 µM); against Candida parapsilosis, 0.031 µg/mL (≈ 0.0572 µM); in the data set on Aspergillus fumigatus [6], 0.25 µg/mL (≈ 0.462 µM).
With `OC(Cn1cncn1)(Cn1cncn1)c1ccc(F)cc1F` [FLUCONAZOLE], the MIC against Candida albicans [1] is 0.5 µg/mL (≈ 1.63 µM); against Candida albicans [2] it was greater than 4 µg/mL; in the data set with Candida tropicalis, 2 µg/mL (≈ 6.53 µM); in the data set on Cryptococcus neoformans, greater than 4 µg/mL; against Candida albicans [3], greater than 4 µg/mL; with Candida albicans [4] it was 0.25 µg/mL (≈ 0.816 µM). For the same molecule, the MIC was greater than 4 µg/mL in the data set with Aspergillus fumigatus [5]; greater than 4 µg/mL against Pichia kudriavzevii; greater than 4 µg/mL against Aspergillus flavus; greater than 4 µg/mL with Nakaseomyces glabratus; 0.5 µg/mL (≈ 1.63 µM) with Candida parapsilosis; greater than 4 µg/mL in the data set with Aspergillus fumigatus [6]. For the same molecule, the Activity in the data set with Candida albicans [9] is on record as 60%.
Take `CCC(C)n1ncn(-c2ccc(N3CCN(c4ccc(OCC5COC(Cn6cncn6)(c6ccc(Cl)cc6Cl)O5)cc4)CC3)cc2)c1=O` (centres undefined) [ITRACONAZOLE]: the minimal inhibitory concentration (MIC) turned out to be 0.125 µg/mL (≈ 0.177 µM) in the data set on Candida albicans [1]; 0.25 µg/mL (≈ 0.354 µM) with Candida albicans [2]; 0.5 µg/mL (≈ 0.709 µM) against Candida tropicalis; 0.25 µg/mL (≈ 0.354 µM) with Cryptococcus neoformans; 1 µg/mL (≈ 1.42 µM) in the data set on Candida albicans [3]; 0.031 µg/mL (≈ 0.0439 µM) against Candida albicans [4]. Further, the minimum inhibitory concentration (MIC) in the data set on Aspergillus fumigatus [5] is 0.25 µg/mL (≈ 0.354 µM); in the data set on Pichia kudriavzevii it was 0.5 µg/mL (≈ 0.709 µM); against Aspergillus flavus, 0.5 µg/mL (≈ 0.709 µM); against Nakaseomyces glabratus it was 1 µg/mL (≈ 1.42 µM); in the data set with Candida parapsilosis, 0.125 µg/mL (≈ 0.177 µM); in the data set with Aspergillus fumigatus [6], 0.25 µg/mL (≈ 0.354 µM).
